Data taken from the EternaBench riboswitch data.

Tested on: MS2 coat protein
Assay: apparent Kd, MS2 coat protein; higher = weaker binding; RNA-MaP array; FMN 200 µM where present
How it was run: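 The apparent Kd is reported as the median of filtered per-cluster binding-curve fits. To get these curves, designs transcribed by stalled E. coli RNA polymerase on Illumina sequencing-chip clusters were titrated with SNAP-549-labelled MS2 coat protein from 0.7 or 1.5 nM, doubling to 3 µM. Titrations were run without and then with constant ligand in 100 mM Tris-HCl pH 7.5, 80 mM KCl, 4 mM MgCl2, BSA, DTT, yeast tRNA and Tween-20, and green signal was normalised to red-channel RNA signal and control-cluster median Fmax.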

[1] = designed as: OFF switch for flavin mononucleotide, no ligand
[2] = ligand present: flavin mononucleotide, designed as: OFF switch for flavin mononucleotide
[3] = designed as: ON switch for flavin mononucleotide, no ligand
[4] = ligand present: flavin mononucleotide, designed as: ON switch for flavin mononucleotide

UAAAUUAACAAGAAGGCUAACAUGAGGAUCACCCAUGUUGUACAUGGAUAUAGAGGAUAUUGCUAAUAAUUAUUUAUCAUAAUU
apparent Kd [1]: 24.4 nM | apparent Kd [2]: 20.1 nM

UAAGCGUAUGUUAGGAUAUGCUGGUCCUUGGAUCAGCAGAAGGAACAUGAGGAUCACCCAUGUAGAAUCGUUUA
apparent Kd [1]: 18.3 nM | apparent Kd [2]: 40.2 nM

UAAGUAUGUUGAGGAUAUUAUGUUUGGUGAGAUGACAUGAGGAUCACCCAUGUGUUAUCAGUUCUUAAGAAGGCAACAUACUUA
apparent Kd [3]: 25.7 nM | apparent Kd [4]: 17.8 nM

UAAGUUGAGGAGAAGGGAGCACAUGAGGAUCACCCAUGUGGUCCUUUGUGCUCAGGAUAUCCAUGGAGCUCCGUCGCGUUCCAU
apparent Kd [1]: 4.49 nM | apparent Kd [2]: 3.32 nM

UAAUAUUUAUGAUAUUAUUACAUUAGAAGGCAAGACAUGUGGAUACAUGAGGAUCACCCAUGUAUUGAGGAUAUAGACAUAUAU
apparent Kd [1]: 15.4 nM | apparent Kd [2]: 19.2 nM

UAAUGACCUGUACCUAGUUGGUGACAUGAGGAUCACCCAUGUCAGGAUAUCGGGUUUGAAAACAACGAGAAGGGACAACGGGUG
apparent Kd [1]: 20.9 nM | apparent Kd [2]: 42.1 nM

UACAGACAUGAGGAUCACCCAUGUGAGGAUAUCGAUAACGAUAACAUAAUAUAAACGGCGAGAAGGCACAGCAU
apparent Kd [1]: 31.7 nM | apparent Kd [2]: 34.9 nM

UACAGACAUGAGGAUCACCCAUGUGAGGAUAUUUCUGCUGGGAUCAGCCCAAUAUGCGAGAGAAGGCACUAGGG
apparent Kd [1]: 133 nM | apparent Kd [2]: 184 nM

UACAUGAGGAUCACCCAUGUUUUGUCGUGUAUGGUAUUUAUCUAGGAUAUCAAUUUGUAUAUUUAUGAGAAGGAGAAUAUUAAU
apparent Kd [1]: 34.5 nM | apparent Kd [2]: 39.6 nM

UACAUUUAACAGAAGGCGUUUAUAUUUAACUUACGAGGAUAUGUAUAACAUGAGGAUCACCCAUGUAACUUGGAUAGAAUAUCU
apparent Kd [3]: 9.46 nM | apparent Kd [4]: 8.32 nM

UACGUACAGAAGAACUCCGGAUCUAGAAGGGACAUGAGGAUCACCCAUGUACCGUUGAUUGCUUGUCAGGAUAUAGACCCGGCC
apparent Kd [1]: 6.07 nM | apparent Kd [2]: 14.2 nM

UACGUACAGAAGAACUCCGGGUCCAGAAGGGACAUGAGGAUCACCCAUGUACCGUUGAUUGCUUGUCAGGAUAUGGACCCAGCC
apparent Kd [1]: 7.75 nM | apparent Kd [2]: 26.8 nM

UACGUAUGAGGAUAUACAAACAGAAAAAUCAGACGUAACUGACAUGAGGAUCACCCAUGUAGAAGGCAUAUACA
apparent Kd [1]: 27.7 nM | apparent Kd [2]: 18.6 nM

UAGAAGUCAGGAUAUGCAUGGCGGGACUUGCGUCGUGGCGUGCAGAAGGGACAUGAGGAUCACCCAUGUGGAGC
apparent Kd [1]: 116 nM | apparent Kd [2]: 169 nM

UAGAGUCGCGUCAGGAUAUACCACUUAACCCAGUAGUAGAAGGGACAUGAGGAUCACCCAUGUCGGUGUUAGCC
apparent Kd [1]: 23.2 nM | apparent Kd [2]: 26.2 nM

UAGGCGAACAUGAGGAUCACCCAUGUACGCGGUAUAUGAGCGAGAAGGGUAUGAUGUGUGGUCCUACAGGAUAUCGCUAAUAAA
apparent Kd [3]: 26.2 nM | apparent Kd [4]: 6.52 nM

UAGUAUAAGGGCAUUACACAUGAGGAUCACCCAUGUACGUUAGAGGAUAUGCAUUCCAGUCGAACGUAGAAGGUUAGAGAAGGG
apparent Kd [1]: 211 nM | apparent Kd [2]: 176 nM

UAGUGCAUUAGAGGAUAUUCUUACGACACGAGUAAGACAUGAGGAUCACCCAUGUUGUGGCAUGGGAAGAAGGCUGAUGUGCUA
apparent Kd [3]: 60 nM | apparent Kd [4]: 14.5 nM

UAUAAACAUGAGGAUCACCCAUGUAAUAAUAUGGGAGGAUAUCAGAAUUUAUUUAUUUAAUGAGAAGGCCUAAUAU
apparent Kd [3]: 627 nM | apparent Kd [4]: 43.2 nM

UAUAACUUACAGAAGGGUAUUGUGGUGCAUUAUUAGUAGGAAAUACUAUACAGGAUAUGUAAUACAUGAGGAUCACCCAUGUUC
apparent Kd [3]: 22.3 nM | apparent Kd [4]: 14.9 nM

UAUAAUUAGUAGAAGGACGGAGAGUAAGAAGUCGUAGGAUAUACAAAAGACAUGAGGAUCACCCAUGUGAGUAUGUUGGGAAGG
apparent Kd [1]: 7.05 nM | apparent Kd [2]: 7.62 nM

UAUACACAUGAGGAUCACCCAUGUGAGGAUAUGUAAAAAAAACCGACGGUUUUUUUUUACAGAAGGCACAUAUA
apparent Kd [1]: 51.6 nM | apparent Kd [2]: 53.5 nM

UAUAUAAUUAAGAGCUGGAAAACAACAUGAGGAUCACCCAUGUAGGAUAUCAGCACGAUAAGUGCUGAGAAGGACUACCAGCUC
apparent Kd [1]: 14 nM | apparent Kd [2]: 16.8 nM

UAUAUAUAGGCAGGAUAUACAUGAAUAUAUAUAAUAUAAUAUAAUAUAACAUGAGGAUCACCCAUGUAGAAGGGCCAAUAUAUA
apparent Kd [1]: 56.2 nM | apparent Kd [2]: 117 nM

UAUAUAUAGGCAGGAUAUACAUGAAUAUAUAUAAUGUAGUAUGAUGUAACAUGAGGAUCACCCAUGUAGAAGGGCCAAUAUAUA
apparent Kd [1]: 36.8 nM | apparent Kd [2]: 95.2 nM

UAUAUAUAGGCAGGAUAUACAUGUAUAUAUAAUAUAUUAUAUAUUAUUACAUGAGGAUCACCCAUGUAGAAGGGCCAUAUUAUA
apparent Kd [1]: 41.3 nM | apparent Kd [2]: 65.9 nM

UAUAUAUAGUAAGGAUAUGUAAUUAAUUUAUAAACAGAAGGUACUGACAUGAGGAUCACCCAUGUUUUAGUGUGGGCAUGUAGA
apparent Kd [1]: 95.3 nM | apparent Kd [2]: 155 nM

UAUAUAUAGUAAGGAUAUGUAAUUAUUUUAGAAACAGAAGGUACUGACAUGAGGAUCACCCAUGUUUUAGUGUGGGCAUGUAGA
apparent Kd [1]: 90.4 nM | apparent Kd [2]: 147 nM

UAUAUAUAGUAAGGAUAUGUAGUUAUUUUAUAAACAGAAGGUACUGACAUGAGGAUCACCCAUGUUUUAGUGUGGGCAUGUAGA
apparent Kd [1]: 87.7 nM | apparent Kd [2]: 128 nM

UAUAUAUAGUAAGGAUAUGUAUUAAUUUUUUAAACAGAAGGUACUGACAUGAGGAUCACCCAUGUUUUAGUGUGGGCAUGUAGA
apparent Kd [1]: 78.8 nM | apparent Kd [2]: 131 nM

UAUAUGUCAGGAUAUUAGUUGAGGUGGAAUUUAGCCUCUGCUGAGAAGGGACAUGAGGAUCACCCAUGUUCCUC
apparent Kd [1]: 21.9 nM | apparent Kd [2]: 200 nM

UAUAUGUCAGGAUAUUAGUUGAGUUAGAAUUUAUCCUCUGCUGAGAAGGGACAUGAGGAUCACCCAUGUUCCUC
apparent Kd [1]: 15.1 nM | apparent Kd [2]: 31.5 nM

UAUAUGUGAGGAUAUCAGGUGUGCUAGCGUACUGGUACAUCUGAGAAGGCACAUGAGGAUCACCCAUGUAUCUU
apparent Kd [1]: 29.7 nM | apparent Kd [2]: 110 nM

UAUAUUAUUAUAGGAUAUGGAUAUGAUGCAUAUCCAGAAGGGUGAUUAUAAUAUAUUCUGUACAUGAGGAUCACCCAUGUUUAU
apparent Kd [3]: 258 nM | apparent Kd [4]: 75.9 nM

UAUCCACAUGAGGAUCACCCAUGUCAGGAUAUUAGAUCUAUAUAUACAUAUAAUUAUUUAAGAAGGGACACUAA
apparent Kd [1]: 11.5 nM | apparent Kd [2]: 11.8 nM

UAUCUGUCGGUCAGGAUAUCGUUUGCCACUGUAGCCGAGAAGGGACAUGAGGAUCACCCAUGUGAUUCACGGCA
apparent Kd [1]: 23.1 nM | apparent Kd [2]: 27.1 nM

UAUGCACAUGAGGAUCACCCAUGUGAGGAUAUAGGUCGUGUGCGUUCACGCAUCGUACUUAGAAGGCACUGCGG
apparent Kd [1]: 46.9 nM | apparent Kd [2]: 92.5 nM

UAUGGUAAAGUCAGGAUAUACGUACGUCGUUCUAGGUAGAAGGGACAUGAGGAUCACCCAUGUAUGAUAGUGUU
apparent Kd [1]: 46.5 nM | apparent Kd [2]: 42.8 nM

UAUGUGACACAGAAGGCCAGUCACAUGAGGAUCACCCAUGUAGUAAAGUGGAGGAUAUGUGUGCCUAGCAACUUACUAGCAAGA
apparent Kd [3]: 107 nM | apparent Kd [4]: 9.61 nM

UAUGUUGUUGUGAGGAUAUACUUAGUUUGACCGUAGUAGAAGGCACAUGAGGAUCACCCAUGUAGAUUUUUGGU
apparent Kd [1]: 9.54 nM | apparent Kd [2]: 15.8 nM

UAUGUUUUUGUGAGGAUAUACUUUGUUUGGUCGUAGUAGAAGGCACAUGAGGAUCACCCAUGUAGAUUUUUGGU
apparent Kd [1]: 22.8 nM | apparent Kd [2]: 40.4 nM

UAUUAGUAAGGAUAUCUCGUCAUGGAGGAAACUCCAUGACGAGAGAAGGUACAUGAGGAUCACCCAUGUCUAUU
apparent Kd [1]: 16.1 nM | apparent Kd [2]: 18.3 nM

UAUUAGUAAGGAUAUGAGACGUAGGACUUCGGUCCUACGUCUCAGAAGGUACAUGAGGAUCACCCAUGUUUAUU
apparent Kd [1]: 17.1 nM | apparent Kd [2]: 26.1 nM

UAUUAUCACGAAGGAUAUGCUGACAUGAGGAUCACCCAUGUAUGUAUAUUGAUCCAGCGUAUUUAGCAGAAGGUCGUGAGUAAA
apparent Kd [1]: 45.9 nM | apparent Kd [2]: 43 nM

UAUUUAAGAGGAUAUACAUGAGGAUCACCCAUGUGUGUCAAUACGCGUGAUUUUUCAUGUAGAAGGCUUGGGUA
apparent Kd [1]: 233 nM | apparent Kd [2]: 129 nM

UAUUUAUAAUAUUUUAACAUGAGGAUCACCCAUGUCGCUAGACAGGAUAUAUUUUAUUUUUUUAAGUAGAAGGGUCAUAGAUUU
apparent Kd [3]: 75.1 nM | apparent Kd [4]: 96.9 nM

UAUUUUUAUGUAAGGAUAUGGGUUUGGUUGCGGGCUUAGAAGGUACAUGAGGAUCACCCAUGUAUAAUGUGCGU
apparent Kd [1]: 29.6 nM | apparent Kd [2]: 30.5 nM

UCAACCAGCGCCGGUUAAACAUGAGGAUCACCCAUGUACUCCAGAAGGCCGCCCAAGAACGGAGUGGAGGAUAUGGAGGUUCUC
apparent Kd [3]: 46.8 nM | apparent Kd [4]: 38.7 nM

UCAACCGGCGCCGGUUGAACAUGAGGAUCACCCAUGUACUCCAGAAGGCCGCCCAAGAACGGAGUGGAGGAUAUGGAAGUUCUC
apparent Kd [3]: 47.2 nM | apparent Kd [4]: 30.1 nM

UCAAUAUAUCAGGAUAUGACUUUUUGUGUUAAGUCAGAAGGGAUAACAUGAGGAUCACCCAUGUGAUAUAGUGA
apparent Kd [1]: 52 nM | apparent Kd [2]: 58.9 nM

UCAAUUUUGCGAGGAUAUCGACCAUUCCUCUUUACAUGAGGAUCACCCAUGUACUUAUUCUACAACGAGAAGGCGCUCAUAGUU
apparent Kd [1]: 37.5 nM | apparent Kd [2]: 43 nM

UCACAGUGUCGUUAUCCGUAGCGAACAUGAGGAUCACCCAUGUAGGAUAUGUUAUUAAACUAAUAACAGAAGGACGUUGGUCGG
apparent Kd [1]: 36.7 nM | apparent Kd [2]: 220 nM

UCACGGGAUUGAGGAUAUAUAUAAAUUUAUACAAUAGAAGGCAAAUUUUUAGUUUUUUCACUUUACAUGAGGAUCACCCAUGUU
apparent Kd [1]: 26.2 nM | apparent Kd [2]: 24.2 nM

UCAUAACAUGAGGAUCACCCAUGUCAGGAUAUGAUACUAUGUACUUCGGUACAUAGUAUCAGAAGGGACAUGCU
apparent Kd [1]: 121 nM | apparent Kd [2]: 18.6 nM

UCAUAAUUGAUCCUAUUUACCAACAUGAGGAUCACCCAUGUGCAGGAUAUGCUAAAGAUAGAUAAGCAGAAGGGCAAAUACAUA
apparent Kd [1]: 162 nM | apparent Kd [2]: 756 nM
